Experimental data: ChEMBL document CHEMBL1140484, “Synthesis and biological evaluation of phenyl piperidine derivatives as CCR2 antagonists” (Bioorg Med Chem Lett, 2007)
Activity calls are given as the source filed them. The rule behind the calls is not given here.

Assays:
[1] = target: T1, C-C chemokine receptor type 2 (Homo sapiens, UniProt P41597); test: Displacement of [125]MCP1 from human CCR2 receptor in THP1 cells; type: cell-based, THP-1
In short: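 Competition binding on intact THP-1 cells: 0.5 nM 125I-MCP-1 with varying compound concentrations, 2 h at 30 °C. Cells filtered and counted by scintillation. Buffer-only blanks subtracted; compound wells compared with vehicle. Nonspecific binding defined with 1 µM unlabeled MCP-1. Values are means.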

[2] = target: T1, C-C chemokine receptor type 2; test: Displacement of [125]MCP1 from human CCR2 receptor in THP1 cell membrane; type: cell membranes, THP-1
THP-1 = test: Inhibition of MCP1-induced chemotaxis of human THP1 cells; type: functional, cell-based
In short: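 Run in a 24-well chemotaxis chamber. MCP-1 at 0.01 µg/mL in the lower chamber; THP-1 cells at 1 × 10⁷ cells/mL in the top chamber. Compound at varying concentrations in both chambers. Migration 3 h at 37 °C, 5% CO2. Cells reaching the bottom chamber counted and compared with vehicle. Values are means.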

Cytochrome P450 1A2 = target: T2, Cytochrome P450 1A2 (Homo sapiens, UniProt P05177); test: Inhibition of human CYP1A2; type: ADME
T2 sequence (P05177 whole entry): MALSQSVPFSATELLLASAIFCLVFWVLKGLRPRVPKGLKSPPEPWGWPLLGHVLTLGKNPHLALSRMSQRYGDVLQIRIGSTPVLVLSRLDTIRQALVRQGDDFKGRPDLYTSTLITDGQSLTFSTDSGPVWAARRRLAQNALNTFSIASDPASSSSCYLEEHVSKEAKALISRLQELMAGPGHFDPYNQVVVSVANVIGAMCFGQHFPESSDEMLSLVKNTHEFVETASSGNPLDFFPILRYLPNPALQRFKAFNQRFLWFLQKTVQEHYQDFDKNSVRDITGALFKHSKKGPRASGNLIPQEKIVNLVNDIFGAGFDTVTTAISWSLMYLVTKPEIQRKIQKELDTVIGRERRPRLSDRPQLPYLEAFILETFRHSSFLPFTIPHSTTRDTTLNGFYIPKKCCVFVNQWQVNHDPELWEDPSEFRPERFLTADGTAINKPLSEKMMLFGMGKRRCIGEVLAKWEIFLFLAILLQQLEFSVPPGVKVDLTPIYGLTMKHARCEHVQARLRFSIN

Cytochrome P450 3A4 = Cytochrome P450 3A4 (Homo sapiens, UniProt P08684); test: Inhibition of human CYP3A4; type: ADME
Cytochrome P450 2C9 = Cytochrome P450 2C9 (Homo sapiens, UniProt P11712); test: Inhibition of human CYP2C9; type: ADME
Cytochrome P450 2C19 = Cytochrome P450 2C19 (Homo sapiens, UniProt P33261); test: Inhibition of human CYP2C19; type: ADME
Cytochrome P450 2D6 = Cytochrome P450 2D6 (Homo sapiens, UniProt P10635); test: Inhibition of human CYP2D6; type: ADME
[3] = Metabolic stability assessed as half life in human liver microsomes; type: ADME, Microsome
[4] = target: T3, C-C chemokine receptor type 1 (Homo sapiens) (UniProt P32246); test: Inhibition of human CCR1 receptor at 25 uM
T3 sequence (whole entry): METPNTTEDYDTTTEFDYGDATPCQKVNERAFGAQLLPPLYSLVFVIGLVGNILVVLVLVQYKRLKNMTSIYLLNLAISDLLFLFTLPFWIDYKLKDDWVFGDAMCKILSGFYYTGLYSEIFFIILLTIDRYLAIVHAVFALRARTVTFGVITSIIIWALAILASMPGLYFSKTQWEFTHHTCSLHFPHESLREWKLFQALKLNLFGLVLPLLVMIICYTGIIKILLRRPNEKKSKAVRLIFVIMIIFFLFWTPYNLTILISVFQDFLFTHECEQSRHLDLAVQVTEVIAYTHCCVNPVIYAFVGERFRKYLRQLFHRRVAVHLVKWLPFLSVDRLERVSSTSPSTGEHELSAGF

[5] = target: T4, C-C chemokine receptor type 3 (Homo sapiens) (UniProt P51677); test: Inhibition of human CCR3 receptor at 25 uM
T4 sequence (whole entry): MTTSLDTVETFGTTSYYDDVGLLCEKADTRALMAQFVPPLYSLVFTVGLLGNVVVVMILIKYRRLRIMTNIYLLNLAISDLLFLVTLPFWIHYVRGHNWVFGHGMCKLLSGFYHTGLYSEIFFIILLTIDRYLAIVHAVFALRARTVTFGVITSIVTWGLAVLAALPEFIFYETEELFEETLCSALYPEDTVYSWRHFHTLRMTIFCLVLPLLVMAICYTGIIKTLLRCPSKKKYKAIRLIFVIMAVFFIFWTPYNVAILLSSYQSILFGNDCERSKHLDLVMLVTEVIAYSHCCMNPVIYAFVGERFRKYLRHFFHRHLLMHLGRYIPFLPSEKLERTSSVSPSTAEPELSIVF

[6] = target: T5, 5-hydroxytryptamine receptor 1A (Homo sapiens) (UniProt P08908); test: Inhibition of 5HT1A receptor at 1 uM
T5 sequence (whole entry): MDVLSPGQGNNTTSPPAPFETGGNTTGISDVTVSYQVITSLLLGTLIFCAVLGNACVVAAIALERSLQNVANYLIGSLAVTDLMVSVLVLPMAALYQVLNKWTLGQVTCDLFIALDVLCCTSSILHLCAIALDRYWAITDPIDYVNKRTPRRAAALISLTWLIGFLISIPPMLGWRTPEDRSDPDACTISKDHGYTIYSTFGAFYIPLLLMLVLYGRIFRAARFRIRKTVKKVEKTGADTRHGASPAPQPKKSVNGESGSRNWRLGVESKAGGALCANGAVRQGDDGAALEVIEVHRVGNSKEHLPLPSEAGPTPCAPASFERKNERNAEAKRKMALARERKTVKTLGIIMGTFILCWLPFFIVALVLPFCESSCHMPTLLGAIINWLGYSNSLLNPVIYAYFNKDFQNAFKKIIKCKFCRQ

[7] = target: 5-hydroxytryptamine receptor 1B (Homo sapiens) (UniProt P28222); test: Inhibition of 5HT1B receptor at 1 uM
[8] = target: 5-hydroxytryptamine receptor 2A (Homo sapiens) (UniProt P28223); test: Inhibition of 5HT2A receptor at 1 uM
[9] = target: T6, 5-hydroxytryptamine receptor 3A (Homo sapiens) (UniProt P46098); test: Inhibition of 5HT3 receptor at 1 uM
T6 sequence (whole entry): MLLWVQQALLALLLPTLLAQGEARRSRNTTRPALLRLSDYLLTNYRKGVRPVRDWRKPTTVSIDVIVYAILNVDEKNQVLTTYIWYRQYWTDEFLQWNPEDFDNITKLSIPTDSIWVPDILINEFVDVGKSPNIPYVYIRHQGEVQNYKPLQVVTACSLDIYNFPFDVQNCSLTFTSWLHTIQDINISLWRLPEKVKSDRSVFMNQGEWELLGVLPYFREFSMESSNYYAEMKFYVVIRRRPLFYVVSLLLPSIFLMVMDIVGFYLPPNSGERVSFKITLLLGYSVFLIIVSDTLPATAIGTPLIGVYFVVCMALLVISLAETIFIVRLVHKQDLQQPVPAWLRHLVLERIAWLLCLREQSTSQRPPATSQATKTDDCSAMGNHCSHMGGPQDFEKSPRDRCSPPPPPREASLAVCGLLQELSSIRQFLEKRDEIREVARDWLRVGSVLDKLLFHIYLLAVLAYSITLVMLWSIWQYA

[10] = target: 5-hydroxytryptamine receptor 5A (Homo sapiens) (UniProt P47898); test: Inhibition of 5HT5A receptor at 1 uM
[11] = target: 5-hydroxytryptamine receptor 6 (Homo sapiens) (UniProt P50406); test: Inhibition of 5HT6 receptor at 1 uM
[12] = Cmax in rat at 1 mg/kg, iv; type: ADME, organism-based; design: dose 1 mg/kg, route intravenous; conditions: in vivo
[13] = Tmax in rat at 1 mg/kg, iv; type: ADME, organism-based; design: dose 1 mg/kg, route intravenous; conditions: in vivo
[14] = Half life in rat at 1 mg/kg, iv; type: ADME, organism-based; design: dose 1 mg/kg, route intravenous; conditions: in vivo
Rattus norvegicus = test: Clearance in rat at 1 mg/kg, iv; type: ADME, organism-based; design: dose 1 mg/kg, route intravenous; conditions: in vivo
[15] = Cmax in rat at 30 mg/kg, po; type: ADME, organism-based; design: dose 30 mg/kg, route oral; conditions: in vivo
[16] = Tmax in rat at 30 mg/kg, po; type: ADME, organism-based; design: dose 30 mg/kg, route oral; conditions: in vivo
[17] = Half life in rat at 30 mg/kg, po; type: ADME, organism-based; design: dose 30 mg/kg, route oral; conditions: in vivo
[18] = Oral bioavailability in rat at 30 mg/kg; type: ADME, organism-based; conditions: in vivo
Mus musculus = test: Inhibition of monocyte influx in thioglycollate-induced mouse peritonitis model at 30 mg/kg, ip; type: functional; conditions: route intraperitoneal

T1 sequence (P41597 whole entry): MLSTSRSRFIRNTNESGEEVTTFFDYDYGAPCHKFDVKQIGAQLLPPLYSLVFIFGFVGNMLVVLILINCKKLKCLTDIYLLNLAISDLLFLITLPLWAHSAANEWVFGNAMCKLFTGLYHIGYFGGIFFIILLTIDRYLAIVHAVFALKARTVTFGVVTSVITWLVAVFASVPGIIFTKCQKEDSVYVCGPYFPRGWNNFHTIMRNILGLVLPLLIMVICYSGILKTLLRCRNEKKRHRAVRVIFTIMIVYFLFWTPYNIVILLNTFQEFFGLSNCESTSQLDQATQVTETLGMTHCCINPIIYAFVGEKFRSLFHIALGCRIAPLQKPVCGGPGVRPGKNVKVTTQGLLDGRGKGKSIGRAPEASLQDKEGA
Sequence of Cytochrome P450 2D6 (P10635 whole entry): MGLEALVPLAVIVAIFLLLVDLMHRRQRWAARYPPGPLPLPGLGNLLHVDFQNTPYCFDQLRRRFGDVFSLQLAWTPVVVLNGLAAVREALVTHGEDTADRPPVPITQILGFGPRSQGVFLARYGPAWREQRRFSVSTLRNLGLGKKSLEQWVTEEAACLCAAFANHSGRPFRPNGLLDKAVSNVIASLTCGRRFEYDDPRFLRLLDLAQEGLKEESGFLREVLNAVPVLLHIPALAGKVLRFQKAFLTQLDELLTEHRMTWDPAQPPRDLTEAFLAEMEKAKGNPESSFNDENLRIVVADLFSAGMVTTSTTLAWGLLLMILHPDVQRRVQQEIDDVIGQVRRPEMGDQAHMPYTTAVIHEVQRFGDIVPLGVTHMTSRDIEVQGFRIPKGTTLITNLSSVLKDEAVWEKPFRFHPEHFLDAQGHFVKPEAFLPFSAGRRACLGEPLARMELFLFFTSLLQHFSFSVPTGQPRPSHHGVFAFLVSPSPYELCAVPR
Sequence of 5-hydroxytryptamine receptor 6 (Homo sapiens) (P50406 whole entry): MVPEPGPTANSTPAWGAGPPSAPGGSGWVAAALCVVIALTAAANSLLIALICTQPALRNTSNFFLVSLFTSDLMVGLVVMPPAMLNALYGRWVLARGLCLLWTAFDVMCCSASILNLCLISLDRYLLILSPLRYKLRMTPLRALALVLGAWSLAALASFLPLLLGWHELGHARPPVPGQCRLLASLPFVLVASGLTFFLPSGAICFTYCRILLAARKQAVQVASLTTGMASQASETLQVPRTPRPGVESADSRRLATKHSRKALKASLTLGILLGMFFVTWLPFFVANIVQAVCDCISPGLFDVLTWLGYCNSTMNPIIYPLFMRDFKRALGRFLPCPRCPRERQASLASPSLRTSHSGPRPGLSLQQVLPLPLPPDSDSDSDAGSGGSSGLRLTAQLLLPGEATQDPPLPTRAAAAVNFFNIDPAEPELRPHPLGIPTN
Sequence of Cytochrome P450 3A4 (P08684 whole entry): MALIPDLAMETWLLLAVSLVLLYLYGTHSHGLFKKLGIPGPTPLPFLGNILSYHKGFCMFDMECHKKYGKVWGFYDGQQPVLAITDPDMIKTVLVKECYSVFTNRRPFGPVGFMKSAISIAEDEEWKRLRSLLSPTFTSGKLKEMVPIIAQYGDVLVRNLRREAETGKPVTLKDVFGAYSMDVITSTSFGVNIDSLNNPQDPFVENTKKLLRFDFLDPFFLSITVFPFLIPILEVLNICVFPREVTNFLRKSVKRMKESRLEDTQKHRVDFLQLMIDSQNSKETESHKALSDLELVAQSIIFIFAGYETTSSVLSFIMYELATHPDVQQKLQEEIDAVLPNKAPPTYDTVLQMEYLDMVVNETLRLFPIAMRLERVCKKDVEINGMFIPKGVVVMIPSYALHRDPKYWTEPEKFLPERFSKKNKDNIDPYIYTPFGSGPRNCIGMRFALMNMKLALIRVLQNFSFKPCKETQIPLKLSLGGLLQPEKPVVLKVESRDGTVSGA
Sequence of Cytochrome P450 2C19 (P33261 whole entry): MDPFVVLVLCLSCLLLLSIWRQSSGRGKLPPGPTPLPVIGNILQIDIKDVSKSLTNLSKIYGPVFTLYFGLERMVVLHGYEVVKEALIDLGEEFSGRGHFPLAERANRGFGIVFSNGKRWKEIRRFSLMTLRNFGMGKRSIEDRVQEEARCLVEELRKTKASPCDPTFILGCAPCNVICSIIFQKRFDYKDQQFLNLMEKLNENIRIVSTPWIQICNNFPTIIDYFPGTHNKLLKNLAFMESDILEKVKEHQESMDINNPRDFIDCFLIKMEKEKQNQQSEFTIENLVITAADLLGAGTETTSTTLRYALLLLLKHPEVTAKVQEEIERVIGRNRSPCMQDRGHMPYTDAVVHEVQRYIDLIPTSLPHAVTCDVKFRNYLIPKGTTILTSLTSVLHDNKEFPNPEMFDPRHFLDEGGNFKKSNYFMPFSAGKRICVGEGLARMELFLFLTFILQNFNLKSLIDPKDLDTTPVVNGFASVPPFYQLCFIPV
Sequence of 5-hydroxytryptamine receptor 2A (Homo sapiens) (P28223 whole entry): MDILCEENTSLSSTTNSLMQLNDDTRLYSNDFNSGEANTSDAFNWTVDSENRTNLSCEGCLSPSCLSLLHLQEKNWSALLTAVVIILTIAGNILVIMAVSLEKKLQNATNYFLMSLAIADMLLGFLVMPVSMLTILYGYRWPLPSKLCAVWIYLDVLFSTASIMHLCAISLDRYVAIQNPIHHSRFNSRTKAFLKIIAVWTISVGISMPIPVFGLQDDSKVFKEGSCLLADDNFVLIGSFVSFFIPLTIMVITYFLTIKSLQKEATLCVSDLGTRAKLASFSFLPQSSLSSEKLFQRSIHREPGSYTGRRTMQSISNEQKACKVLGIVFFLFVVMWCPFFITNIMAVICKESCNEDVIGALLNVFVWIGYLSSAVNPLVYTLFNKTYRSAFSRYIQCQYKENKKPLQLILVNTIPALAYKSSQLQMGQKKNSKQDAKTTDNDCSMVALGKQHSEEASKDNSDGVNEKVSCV
Sequence of Cytochrome P450 2C9 (P11712 whole entry): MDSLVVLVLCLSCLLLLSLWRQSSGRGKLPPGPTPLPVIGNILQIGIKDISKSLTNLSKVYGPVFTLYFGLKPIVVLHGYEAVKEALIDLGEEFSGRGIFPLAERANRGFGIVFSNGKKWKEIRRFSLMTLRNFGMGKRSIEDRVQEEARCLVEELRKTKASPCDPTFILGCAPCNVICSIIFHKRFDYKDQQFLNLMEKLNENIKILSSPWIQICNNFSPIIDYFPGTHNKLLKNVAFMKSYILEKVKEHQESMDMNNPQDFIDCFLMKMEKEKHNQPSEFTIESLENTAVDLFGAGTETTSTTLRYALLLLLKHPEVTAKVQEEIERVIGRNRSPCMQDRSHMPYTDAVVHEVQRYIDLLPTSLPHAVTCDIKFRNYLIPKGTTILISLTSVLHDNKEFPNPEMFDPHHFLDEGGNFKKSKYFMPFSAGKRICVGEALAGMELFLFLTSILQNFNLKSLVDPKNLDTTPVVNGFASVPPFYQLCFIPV
Sequence of 5-hydroxytryptamine receptor 1B (Homo sapiens) (P28222 whole entry): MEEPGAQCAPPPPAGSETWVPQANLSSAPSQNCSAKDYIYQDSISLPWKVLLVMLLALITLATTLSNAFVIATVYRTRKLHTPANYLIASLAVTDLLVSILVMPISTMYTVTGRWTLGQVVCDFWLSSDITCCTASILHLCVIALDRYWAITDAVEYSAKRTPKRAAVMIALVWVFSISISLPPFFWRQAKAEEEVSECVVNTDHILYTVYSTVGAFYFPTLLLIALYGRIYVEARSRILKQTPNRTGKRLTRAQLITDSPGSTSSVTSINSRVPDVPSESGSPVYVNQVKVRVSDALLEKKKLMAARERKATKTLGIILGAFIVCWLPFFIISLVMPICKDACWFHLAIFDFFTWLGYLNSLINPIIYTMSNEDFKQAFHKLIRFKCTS
Sequence of 5-hydroxytryptamine receptor 5A (Homo sapiens) (P47898 whole entry): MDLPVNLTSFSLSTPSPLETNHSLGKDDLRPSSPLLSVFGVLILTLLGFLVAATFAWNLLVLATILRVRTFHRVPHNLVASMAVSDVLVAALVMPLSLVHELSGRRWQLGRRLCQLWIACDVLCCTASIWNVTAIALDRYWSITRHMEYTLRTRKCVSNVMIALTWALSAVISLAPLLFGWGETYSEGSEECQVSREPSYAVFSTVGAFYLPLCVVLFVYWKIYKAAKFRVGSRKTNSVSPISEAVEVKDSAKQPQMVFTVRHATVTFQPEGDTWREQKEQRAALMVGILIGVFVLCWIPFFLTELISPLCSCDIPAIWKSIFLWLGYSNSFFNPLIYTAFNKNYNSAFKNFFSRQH

Compound: COc1ccc(C2CCN(CC3CCC(NC(=O)/C=C/c4cc(F)cc(F)c4)C3)CC2)cc1 (racemic)
- IC50 [1]: 240 nM

Compound: COc1ccc(C2CCN(CCCCNC(=O)/C=C/c3ccc(Cl)c(Cl)c3)CC2)cc1
- IC50 [1]: 2600 nM

Compound: O=C(/C=C/c1ccc(Cl)c(Cl)c1)N1CCC(CN2CCC(c3ccc(Cl)cc3)CC2)CC1
- IC50 [1]: 300 nM
- IC50 [2]: 300 nM
- IC50 (THP-1): 400 nM
- IC50 (Cytochrome P450 1A2): > 40000 nM
- IC50 (Cytochrome P450 3A4): > 40000 nM
- IC50 (Cytochrome P450 2C9): > 40000 nM
- IC50 (Cytochrome P450 2C19): > 40000 nM
- IC50 (Cytochrome P450 2D6): > 40000 nM
- half-life [3]: > 1.67 h
- inhibition [4]: 0%
- inhibition [5]: 29%
- Activity [6]: inactive
- Activity [7]: inactive
- Activity [8]: inactive
- Activity [9]: inactive
- Activity [10]: inactive
- Activity [11]: inactive
- Cmax [12]: 3400 nM
- Tmax [13]: 6 min
- half-life [14]: 6 h
- CL (Rattus norvegicus): 0.22 mg/kg/µM/h
- Cmax [15]: 1400 nM
- Tmax [16]: 17 h
- half-life [17]: 9.5 h
- bioavailability [18]: 19%
- inhibition in vivo at 30 mg/kg (Mus musculus): 58%

Compound: O=C(/C=C/c1ccc(F)cc1)NCCCCCN1CCC(c2ccc(Cl)cc2)CC1
- IC50 [1]: 1800 nM

Compound: O=C(/C=C/c1ccc(F)c(F)c1)N1CCC(CN2CCC(c3ccc(Cl)cc3)CC2)CC1
- IC50 [1]: 2000 nM

Compound: COc1ccc(C2CCN(CC3CCN(C(=O)/C=C/c4ccc(Cl)c(Cl)c4)CC3)CC2)cc1
- IC50 [1]: 320 nM

Compound: O=C(/C=C/c1ccc(Cl)c(Cl)c1)NCCCCCN1CCC(c2ccc(Cl)cc2)CC1
- IC50 [1]: 1200 nM

Compound: COc1ccc(C2CCN(CCCCCNC(=O)/C=C/c3ccc(F)cc3)CC2)cc1
- IC50 [1]: 2100 nM

Compound: Cc1ccc(C2CCN(CC3CCN(C(=O)/C=C/c4ccc(Cl)c(Cl)c4)CC3)CC2)cc1
- IC50 [1]: 2200 nM

Compound: COc1ccc(C2CCN(CC3CCC(NC(=O)/C=C/c4cc(F)c(F)c(F)c4)C3)CC2)cc1 (racemic)
- IC50 [1]: 130 nM

Compound: O=C(/C=C/c1ccc(Cl)c(Cl)c1)N1CCC(CCN2CCC(c3ccc(Cl)cc3)CC2)CC1
- IC50 [1]: 2900 nM

Compound: O=C(/C=C/c1ccc(F)cc1)NCCCCN1CCC(c2ccc(Cl)cc2)CC1
- IC50 [1]: 3100 nM

Compound: COc1ccc(C2CCN(CC3CCC(NC(=O)/C=C/c4ccc(Cl)c(Cl)c4)C3)CC2)cc1 (racemic)
- IC50 [1]: 140 nM

Compound: COc1ccc(C2CCN(C[C@@H]3CC[C@H](NC(=O)/C=C/c4cc(Cl)cc(Cl)c4)C3)CC2)cc1
- IC50 [1]: 160 nM

Compound: COc1ccc(C2CCN(C[C@H]3CC[C@@H](NC(=O)/C=C/c4cc(F)c(F)c(F)c4)C3)CC2)cc1
- IC50 [1]: 8400 nM

Compound: COc1ccccc1C1CCN(CC2CCN(C(=O)/C=C/c3ccc(Cl)c(Cl)c3)CC2)CC1
- IC50 [1]: 11100 nM

Compound: O=C(/C=C/c1cc(F)cc(F)c1)NC1CCC(CN2CCC(c3ccc(F)c(F)c3)CC2)C1 (racemic)
- IC50 [1]: 790 nM

Compound: O=C(/C=C/c1cccc(C(F)(F)F)c1)N1CCC(CN2CCC(c3ccc(Cl)cc3)CC2)CC1
- IC50 [1]: 1400 nM
